In ChEMBL document CHEMBL4765327, “Design and synthesis of thiourea-based derivatives as Mycobacterium tuberculosis growth and enoyl acyl carrier protein reductase (InhA) inhibitors” (Eur J Med Chem, 2020):

What was measured:
[1] = tested on: Mycobacterium tuberculosis; test: Antimycobacterial activity against Mycobacterium tuberculosis H37Rv assessed as inhibition of microbial growth incubated for 1 week by alamar blue based assay; format: functional; conditions: 168 h, time 1 weeks
How it was run: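 M. tuberculosis H37Rv by Microplate Alamar Blue Assay; MIC reported in μg/mL, with isoniazid, rifampicin and ethambutol run as standard drugs.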

[2] = Cytotoxicity against mouse RAW264.7 cells assessed as reduction in cell viability at 50 ug/ml incubated for 72 to 96 hrs by MTT assay; format: cell-based; conditions: at 50 µg/mL, time 72-96 hrs, read-out: INH
[3] = biological target: T1, Enoyl-[acyl-carrier-protein] reductase [NADH] (Mycobacterium tuberculosis, UniProt P9WGR1); test: Inhibition of recombinant Mycobacterium tuberculosis His6-tagged InHA expressed in Escherichia coli BL21 using trans-2-dodecenoyl-Coenzyme A as substrate
T1 sequence (P9WGR1 whole entry): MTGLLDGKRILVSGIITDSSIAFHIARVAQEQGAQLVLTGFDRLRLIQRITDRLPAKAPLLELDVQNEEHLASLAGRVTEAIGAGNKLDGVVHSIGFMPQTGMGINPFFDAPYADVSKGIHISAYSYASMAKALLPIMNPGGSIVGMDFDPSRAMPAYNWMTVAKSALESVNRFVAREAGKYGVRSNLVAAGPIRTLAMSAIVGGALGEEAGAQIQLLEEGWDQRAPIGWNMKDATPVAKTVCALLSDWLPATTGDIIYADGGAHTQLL
How it was run: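 M. tuberculosis InhA screened at 50 μM, and compounds above 70% inhibition also at 5 μM; triclosan positive control; triplicate assays; IC50 from 4-parameter curve fit using at least seven points.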

[4] = tested on: Mycobacterium tuberculosis; test: Antimycobacterial activity against Mycobacterium tuberculosis H37Rv assessed as reduction in colony forming unit at 1 to 10 ug/ml incubated for 7 days in nutrient starvation medium by alamar blue based serial dilution method; format: functional; conditions: dose 1-10 µg/ml; time 7 day
How it was run: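 Culture starved in PBS at 37 °C for six weeks, then exposed to compounds, isoniazid or rifampicin at 10 μg/ml for seven days; persisters counted by MPN assay.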

[5] = tested on: Mycobacterium tuberculosis; test: Antimycobacterial activity against Mycobacterium tuberculosis H37Rv infected in mouse primary macrophage cells assessed as reduction in colony forming unit at 10 uM incubated for 48 hrs followed by macrophage lysis and measured after 3 weeks by alamar blue based serial dilution method; format: functional; conditions: time 23 day
How it was run: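 Macrophages infected with M. tuberculosis, then exposed to compounds at 10 μM final for two days; bacteria suspended in 7H9 broth, serially diluted, plates incubated at 37 °C and growth read after three weeks.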

Compound | MIC [1] [µM] | cytotoxicity at 50 ug/ml [2] [%] | IC50 [3] [µM] | fold change (FC) [4] | fold change (FC) [5]
Cc1cccnc1NC(=S)Nc1ccc2ccccc2c1 | > 85.3 | – | – | – | –
O=[N+]([O-])c1ccc(NC(=S)NCc2ccccc2Br)cc1 | 4.26 | 24.9 | 15.6 | – | –
O=C(NCc1ccccc1Cl)Nc1ccccc1 | > 95.8 | – | – | – | –
S=C(NCc1ccccc1Br)Nc1ccccc1 | > 77.9 | – | – | – | –
CO[C@H]1/C=C/O[C@@]2(C)Oc3c(C)c(O)c4c(O)c(c(/C=N/N5CCN(C)CC5)c(O)c4c3C2=O)NC(=O)/C(C)=C\C=C\[C@H](C)[C@H](O)[C@@H](C)[C@@H](O)[C@@H](C)[C@H](OC(C)=O)[C@@H]1C [RIFAMPIN] | 0.12 | – | – | 1.6 | –
COc1ccc(NC(=S)Nc2ncccc2C)cc1 | 45.8 | – | – | – | –
Cc1cccnc1NC(=S)Nc1cc(C(F)(F)F)cc(C(F)(F)F)c1 | > 66 | – | – | – | –
Cc1cccnc1NC(=S)Nc1ccccc1C(F)(F)F | > 80.4 | – | – | – | –
CC[C@@H](CO)NCCN[C@@H](CC)CO [ETHAMBUTOL] | 7.6 | – | – | – | –
Cc1cccnc1NC(=S)Nc1ccccc1 | > 103 | – | – | – | –
Cc1cccnc1NC(=S)Nc1ccc(I)cc1 | 2.11 | 31.2 | – | 2 | –
S=C(NCc1ccccc1Cl)Nc1ccccc1 | > 90.2 | – | – | – | –
Cc1cccnc1NC(=S)Nc1ccc(Br)cc1 | 2.42 | 30.8 | – | – | –
Cc1cccnc1NC(=S)Nc1ccc(F)cc1 | 47.9 | – | – | – | –
O=[N+]([O-])c1ccc(NC(=S)NCc2ccccc2Cl)cc1 | 2.42 | 29.9 | 17.7 | 2.6 | 1.8
NNC(=O)c1ccncc1 [ISONIAZID] | 0.36 | – | – | 1.4 | 2.5
Cc1cccnc1NC(=S)Nc1ccc(Cl)cc1Cl | 2.5 | 34 | – | 2.3 | 1.4
O=C(NCc1ccccc1Br)Nc1ccccc1 | > 82 | – | – | – | –
Cc1ccc(NC(=S)Nc2ncccc2C)cc1 | 97.3 | – | – | – | –
